According to ChEMBL document CHEMBL5653631, “A Potent and Selective ULK1 Inhibitor Suppresses Autophagy and Sensitizes Cancer Cells to Nutrient Stress” (iScience, 2018):
One block for each compound: values may come before it.

Experiments:
[1] = molecular target: T1, Eukaryotic elongation factor 2 kinase (Homo sapiens) (UniProt O00418); test: Inhibition of human recombinant eEF2K at 500 nM in presence of ATP by radiometric assay relative to control
T1 sequence (whole entry): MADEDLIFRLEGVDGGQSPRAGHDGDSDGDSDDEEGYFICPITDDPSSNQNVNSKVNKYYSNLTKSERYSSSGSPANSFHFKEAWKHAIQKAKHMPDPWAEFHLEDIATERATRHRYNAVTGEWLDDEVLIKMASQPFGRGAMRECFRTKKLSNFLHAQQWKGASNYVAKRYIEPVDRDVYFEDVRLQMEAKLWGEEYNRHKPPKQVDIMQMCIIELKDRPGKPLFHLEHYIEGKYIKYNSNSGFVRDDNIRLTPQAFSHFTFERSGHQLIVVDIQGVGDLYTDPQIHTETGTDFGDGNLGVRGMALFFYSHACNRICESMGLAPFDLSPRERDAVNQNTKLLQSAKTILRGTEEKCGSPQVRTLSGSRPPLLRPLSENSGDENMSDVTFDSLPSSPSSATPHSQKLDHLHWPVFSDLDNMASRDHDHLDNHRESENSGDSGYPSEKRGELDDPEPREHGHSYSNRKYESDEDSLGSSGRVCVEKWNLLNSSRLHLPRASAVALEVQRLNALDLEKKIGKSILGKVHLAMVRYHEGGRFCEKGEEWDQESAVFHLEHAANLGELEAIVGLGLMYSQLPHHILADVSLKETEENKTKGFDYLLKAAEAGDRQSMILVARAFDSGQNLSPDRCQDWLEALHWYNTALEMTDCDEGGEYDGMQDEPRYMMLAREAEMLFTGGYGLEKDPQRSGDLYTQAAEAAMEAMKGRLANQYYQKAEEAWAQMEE

[2] = molecular target: Focal adhesion kinase 1 (Homo sapiens) (UniProt Q05397); test: Inhibition of human recombinant FAK at 500 nM in presence of ATP by radiometric assay relative to control
[3] = molecular target: G protein-coupled receptor kinase 5 (Homo sapiens) (UniProt P34947); test: Inhibition of human recombinant GPRK5 at 500 nM in presence of ATP by radiometric assay relative to control
[4] = molecular target: T2, cGMP-dependent protein kinase 1 (Homo sapiens) (UniProt Q13976); test: Inhibition of human recombinant PKG1 at 15 nM in presence of ATP by radiometric assay relative to control
T2 sequence (whole entry): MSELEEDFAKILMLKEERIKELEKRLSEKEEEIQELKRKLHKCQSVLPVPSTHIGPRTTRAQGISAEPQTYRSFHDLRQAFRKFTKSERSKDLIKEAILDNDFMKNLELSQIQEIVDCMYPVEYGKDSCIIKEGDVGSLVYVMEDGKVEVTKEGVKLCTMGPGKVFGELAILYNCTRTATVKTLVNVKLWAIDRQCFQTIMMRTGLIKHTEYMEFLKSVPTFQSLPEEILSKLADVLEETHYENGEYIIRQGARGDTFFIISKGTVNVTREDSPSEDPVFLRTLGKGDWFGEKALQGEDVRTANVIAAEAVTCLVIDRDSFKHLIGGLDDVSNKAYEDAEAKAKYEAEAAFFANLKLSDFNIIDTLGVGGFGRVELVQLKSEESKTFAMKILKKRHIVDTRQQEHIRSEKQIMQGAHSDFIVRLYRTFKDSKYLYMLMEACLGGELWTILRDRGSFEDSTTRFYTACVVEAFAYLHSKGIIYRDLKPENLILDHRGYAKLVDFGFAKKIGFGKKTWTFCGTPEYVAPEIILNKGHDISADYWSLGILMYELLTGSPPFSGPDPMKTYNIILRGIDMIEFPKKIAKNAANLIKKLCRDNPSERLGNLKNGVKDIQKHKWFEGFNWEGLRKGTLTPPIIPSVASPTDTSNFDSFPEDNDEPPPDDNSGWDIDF

[5] = molecular target: T3, Calcium/calmodulin-dependent protein kinase type IV (Homo sapiens) (UniProt Q16566); test: Inhibition of human recombinant CaMK4 at 15 nM related to control ULK1
T3 sequence (whole entry): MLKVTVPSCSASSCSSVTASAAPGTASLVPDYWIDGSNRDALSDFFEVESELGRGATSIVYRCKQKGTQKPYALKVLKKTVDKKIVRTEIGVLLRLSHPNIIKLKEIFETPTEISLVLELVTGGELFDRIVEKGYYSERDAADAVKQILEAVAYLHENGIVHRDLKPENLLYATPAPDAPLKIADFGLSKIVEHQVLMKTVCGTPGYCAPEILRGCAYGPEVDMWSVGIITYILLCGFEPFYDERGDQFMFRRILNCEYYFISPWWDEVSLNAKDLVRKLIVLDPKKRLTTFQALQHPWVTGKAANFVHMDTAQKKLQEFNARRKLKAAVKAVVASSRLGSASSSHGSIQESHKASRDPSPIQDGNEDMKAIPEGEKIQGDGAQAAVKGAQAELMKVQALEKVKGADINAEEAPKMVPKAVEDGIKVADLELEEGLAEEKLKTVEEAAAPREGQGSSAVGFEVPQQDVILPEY

[6] = molecular target: Insulin receptor (Homo sapiens) (UniProt P06213); test: Inhibition of human recombinant INSR at 15 nM related to control ULK1
Homo sapiens = organism: Homo sapiens; test: Inhibition of human recombinant p70S6K at 15 nM related to control ULK1
[7] = molecular target: Cyclin-dependent kinase 6 (Homo sapiens) (UniProt Q00534); test: Inhibition of human recombinant CDK6 at 40 nM in presence of ATP by radiometric assay relative to control
[8] = molecular target: 5'-AMP-activated protein kinase catalytic subunit alpha-1 (Homo sapiens) (UniProt Q13131); test: Inhibition of human recombinant AMPKa1 at 40 nM related to control ULK1
Outline: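 Radiometric activity assays in a panel of 327 human recombinant kinases, each run in duplicate at one inhibitor concentration. Activity remaining is expressed as percent of vehicle control, and percent inhibition is calculated as 100% minus percent activity remaining.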

[9] = molecular target: T1, Eukaryotic elongation factor 2 kinase (Homo sapiens); test: Inhibition of human recombinant eEF2K at 40 nM related to control ULK1
[10] = molecular target: Serine/threonine-protein kinase SIK3 (Homo sapiens) (UniProt Q9Y2K2); test: Inhibition of human recombinant QSK at 40 nM related to control ULK1
Chain of Serine/threonine-protein kinase SIK3 (Homo sapiens) (Q9Y2K2 whole entry, looked up): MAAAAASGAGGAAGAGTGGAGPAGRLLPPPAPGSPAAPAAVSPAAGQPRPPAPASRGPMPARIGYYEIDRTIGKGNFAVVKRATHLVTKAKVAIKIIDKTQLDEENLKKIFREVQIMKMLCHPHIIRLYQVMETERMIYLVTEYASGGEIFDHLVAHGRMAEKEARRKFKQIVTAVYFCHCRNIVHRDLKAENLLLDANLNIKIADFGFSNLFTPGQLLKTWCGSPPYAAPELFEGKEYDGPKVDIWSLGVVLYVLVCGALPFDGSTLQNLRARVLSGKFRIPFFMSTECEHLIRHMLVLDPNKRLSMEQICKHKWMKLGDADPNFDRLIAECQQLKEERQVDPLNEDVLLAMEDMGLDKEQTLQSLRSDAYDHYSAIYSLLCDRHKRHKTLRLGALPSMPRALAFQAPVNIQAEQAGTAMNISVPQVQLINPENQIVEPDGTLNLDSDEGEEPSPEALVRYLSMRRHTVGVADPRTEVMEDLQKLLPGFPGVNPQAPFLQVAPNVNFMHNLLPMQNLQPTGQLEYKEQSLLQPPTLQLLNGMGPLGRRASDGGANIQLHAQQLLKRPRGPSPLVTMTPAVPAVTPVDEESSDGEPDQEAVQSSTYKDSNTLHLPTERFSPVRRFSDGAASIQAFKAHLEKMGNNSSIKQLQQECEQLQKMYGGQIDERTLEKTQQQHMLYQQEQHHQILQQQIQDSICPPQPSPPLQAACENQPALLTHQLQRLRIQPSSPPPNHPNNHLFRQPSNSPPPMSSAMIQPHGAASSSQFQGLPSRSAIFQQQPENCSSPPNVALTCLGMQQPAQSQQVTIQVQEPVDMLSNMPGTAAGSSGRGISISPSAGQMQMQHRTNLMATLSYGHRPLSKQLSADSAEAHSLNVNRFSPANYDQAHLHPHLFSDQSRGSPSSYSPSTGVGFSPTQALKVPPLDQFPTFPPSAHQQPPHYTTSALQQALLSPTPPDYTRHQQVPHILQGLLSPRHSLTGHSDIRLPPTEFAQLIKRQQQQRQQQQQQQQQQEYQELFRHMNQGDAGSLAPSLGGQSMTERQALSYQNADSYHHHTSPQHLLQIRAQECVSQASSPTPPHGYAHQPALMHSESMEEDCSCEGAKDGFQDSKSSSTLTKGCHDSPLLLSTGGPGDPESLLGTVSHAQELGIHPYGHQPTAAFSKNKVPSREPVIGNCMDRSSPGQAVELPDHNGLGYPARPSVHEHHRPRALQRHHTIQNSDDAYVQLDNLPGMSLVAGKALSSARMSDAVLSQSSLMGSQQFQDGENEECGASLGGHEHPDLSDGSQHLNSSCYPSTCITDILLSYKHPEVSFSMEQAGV

Chain of Cyclin-dependent kinase 6 (Homo sapiens) (Q00534 whole entry): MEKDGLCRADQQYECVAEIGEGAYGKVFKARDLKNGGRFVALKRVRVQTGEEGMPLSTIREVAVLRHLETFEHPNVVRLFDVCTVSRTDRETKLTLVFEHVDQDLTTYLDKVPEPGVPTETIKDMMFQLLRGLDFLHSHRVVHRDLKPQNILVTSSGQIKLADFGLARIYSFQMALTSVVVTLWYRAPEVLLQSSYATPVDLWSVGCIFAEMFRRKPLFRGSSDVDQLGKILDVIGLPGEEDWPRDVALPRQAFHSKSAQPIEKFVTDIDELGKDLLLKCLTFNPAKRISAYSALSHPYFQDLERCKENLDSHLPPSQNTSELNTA
Chain of Insulin receptor (Homo sapiens) (P06213 28-758 limits assumed): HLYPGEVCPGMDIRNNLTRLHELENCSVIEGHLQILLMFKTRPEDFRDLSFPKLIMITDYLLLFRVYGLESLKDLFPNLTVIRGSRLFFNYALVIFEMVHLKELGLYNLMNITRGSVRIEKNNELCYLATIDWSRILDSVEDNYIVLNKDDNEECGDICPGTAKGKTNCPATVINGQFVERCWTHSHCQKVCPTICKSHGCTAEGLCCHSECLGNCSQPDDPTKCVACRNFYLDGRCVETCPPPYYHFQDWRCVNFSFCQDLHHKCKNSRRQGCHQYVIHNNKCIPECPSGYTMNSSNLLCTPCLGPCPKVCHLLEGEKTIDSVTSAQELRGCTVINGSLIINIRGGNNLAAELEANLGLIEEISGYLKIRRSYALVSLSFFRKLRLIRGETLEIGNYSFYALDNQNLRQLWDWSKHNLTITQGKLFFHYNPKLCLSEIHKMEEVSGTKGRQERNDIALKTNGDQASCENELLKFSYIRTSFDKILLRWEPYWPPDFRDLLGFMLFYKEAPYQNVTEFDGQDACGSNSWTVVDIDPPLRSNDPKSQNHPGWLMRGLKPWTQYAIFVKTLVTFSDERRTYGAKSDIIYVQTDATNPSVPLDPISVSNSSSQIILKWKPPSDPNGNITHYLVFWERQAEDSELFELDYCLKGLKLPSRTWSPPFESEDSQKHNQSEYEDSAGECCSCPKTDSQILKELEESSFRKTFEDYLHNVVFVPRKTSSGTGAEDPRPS
Chain of Insulin receptor (Homo sapiens) (P06213 763-1382 limits assumed): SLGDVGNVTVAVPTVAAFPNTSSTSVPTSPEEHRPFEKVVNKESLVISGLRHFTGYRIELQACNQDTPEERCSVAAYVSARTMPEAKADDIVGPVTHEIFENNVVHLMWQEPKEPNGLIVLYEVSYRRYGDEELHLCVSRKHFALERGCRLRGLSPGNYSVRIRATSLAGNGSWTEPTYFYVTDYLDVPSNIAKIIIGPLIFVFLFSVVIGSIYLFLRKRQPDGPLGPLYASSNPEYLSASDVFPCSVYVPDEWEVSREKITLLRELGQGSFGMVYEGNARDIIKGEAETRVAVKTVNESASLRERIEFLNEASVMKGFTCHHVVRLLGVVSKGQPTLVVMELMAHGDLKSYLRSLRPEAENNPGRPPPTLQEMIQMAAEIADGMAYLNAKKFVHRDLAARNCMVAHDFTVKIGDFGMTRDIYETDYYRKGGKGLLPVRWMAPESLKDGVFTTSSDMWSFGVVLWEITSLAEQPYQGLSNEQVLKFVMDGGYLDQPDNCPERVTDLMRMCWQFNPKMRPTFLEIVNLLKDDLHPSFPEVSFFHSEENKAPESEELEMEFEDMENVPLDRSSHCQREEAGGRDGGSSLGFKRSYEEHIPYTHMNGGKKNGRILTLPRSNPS
Chain of G protein-coupled receptor kinase 5 (Homo sapiens) (P34947 whole entry, looked up): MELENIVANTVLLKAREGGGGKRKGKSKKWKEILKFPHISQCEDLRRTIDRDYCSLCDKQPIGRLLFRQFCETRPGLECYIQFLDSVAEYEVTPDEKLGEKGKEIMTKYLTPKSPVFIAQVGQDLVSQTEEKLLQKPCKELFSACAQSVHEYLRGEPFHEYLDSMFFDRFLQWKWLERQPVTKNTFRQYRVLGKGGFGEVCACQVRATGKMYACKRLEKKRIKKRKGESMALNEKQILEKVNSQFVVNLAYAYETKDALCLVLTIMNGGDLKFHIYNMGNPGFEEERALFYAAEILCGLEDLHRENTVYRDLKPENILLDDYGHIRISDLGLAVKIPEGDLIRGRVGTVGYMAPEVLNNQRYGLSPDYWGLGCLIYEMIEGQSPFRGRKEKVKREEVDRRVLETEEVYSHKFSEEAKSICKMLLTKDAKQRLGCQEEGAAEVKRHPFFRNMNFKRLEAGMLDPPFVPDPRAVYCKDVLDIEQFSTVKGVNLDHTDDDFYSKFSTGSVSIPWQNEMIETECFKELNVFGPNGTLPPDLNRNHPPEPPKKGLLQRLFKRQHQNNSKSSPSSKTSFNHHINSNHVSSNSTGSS
Chain of 5'-AMP-activated protein kinase catalytic subunit alpha-1 (Homo sapiens) (Q13131 whole entry, looked up): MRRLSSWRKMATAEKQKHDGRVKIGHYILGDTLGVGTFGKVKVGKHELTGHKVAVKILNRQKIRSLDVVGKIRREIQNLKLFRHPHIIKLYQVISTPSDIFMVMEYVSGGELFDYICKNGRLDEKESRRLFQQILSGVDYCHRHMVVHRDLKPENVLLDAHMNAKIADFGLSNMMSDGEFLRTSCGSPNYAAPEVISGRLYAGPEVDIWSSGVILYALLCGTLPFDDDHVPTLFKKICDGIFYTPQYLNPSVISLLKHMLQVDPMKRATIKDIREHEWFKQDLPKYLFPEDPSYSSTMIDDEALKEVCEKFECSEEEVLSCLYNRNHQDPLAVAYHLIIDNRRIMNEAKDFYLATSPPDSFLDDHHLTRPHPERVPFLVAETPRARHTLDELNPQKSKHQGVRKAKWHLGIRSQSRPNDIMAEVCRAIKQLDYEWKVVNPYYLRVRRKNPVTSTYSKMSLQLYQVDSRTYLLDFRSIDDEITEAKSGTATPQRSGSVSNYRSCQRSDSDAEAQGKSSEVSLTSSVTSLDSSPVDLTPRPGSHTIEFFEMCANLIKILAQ

inhibition [1]: 14%
inhibition [2]: 71%
inhibition [3]: 1%
SMILES: CNC(=O)c1ccccc1Oc1nc(Nc2cc(OC)c(OC)c(OC)c2)ncc1Br

inhibition [4]: 0%
fold change (FC) [5]: 0
fold change (FC) [6]: 0
fold change (FC) (Homo sapiens): 0.19
SMILES: CC(C)[C@H](NC(=O)c1cc(-c2cnn3cc(-c4ccc(OCCN5CCCCC5)cc4)cnc23)cs1)C(F)(F)F

inhibition [7]: 3%
fold change (FC) [8]: 0.11
fold change (FC) [9]: 0.1
fold change (FC) [10]: 0.81
SMILES: O=C(N[C@@H](C1CC1)C(F)(F)F)c1cc(-c2cnn3cc(-c4ccc(F)cc4)cnc23)cs1
